Source: ChEMBL document CHEMBL1149099, “Comparative in vivo stability of copper-64-labeled cross-bridged and conventional tetraazamacrocyclic complexes” (J Med Chem, 2004)
Each block holds one substance with its values, some of them ahead of it.

Experiments:
[1] = organism: Rattus norvegicus; assay: Biodistribution of radiolabeled compound in rat liver after 30 min activity expressed as %ID/Organ; assay type: ADME, organism-based; conditions: in vivo, 0.5 h
Summary of the method: (§1)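 Mature female Sprague-Dawley rats (180–200 g) each received the 64Cu complex diluted with saline, about 15 μCi in 150 μL. Groups were sacrificed at 5 min, 30 min, 2 h and 24 h postinjection. Organs were excised, weighed and gamma-counted. %ID/organ was calculated against a weighed, counted standard.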

[2] = organism: Rattus norvegicus; assay: Biodistribution of radiolabeled compound in rat muscle after 30 min activity expressed as %ID/Organ; assay type: ADME, organism-based, Muscle tissue; conditions: in vivo, 0.5 h; summary of the method: as §1
[3] = organism: Rattus norvegicus; assay: Biodistribution of radiolabeled compound in rat muscle after 24 hr activity expressed as %ID/Organ; assay type: ADME, organism-based, Muscle tissue; conditions: in vivo; summary of the method: as §1
[4] = organism: Rattus norvegicus; assay: Biodistribution of radiolabeled compound in rat fat after 5 min activity expressed as %ID/Organ; assay type: ADME, organism-based, Adipose tissue; conditions: in vivo; summary of the method: as §1
[5] = organism: Rattus norvegicus; assay: Biodistribution of radiolabeled compound in rat heart after 24 hr activity expressed as %ID/Organ; assay type: ADME, organism-based; conditions: in vivo; summary of the method: as §1
[6] = organism: Rattus norvegicus; assay: Biodistribution of radiolabeled compound in rat brain after 24 hr activity expressed as %ID/Organ; assay type: ADME, organism-based; conditions: in vivo; summary of the method: as §1
[7] = organism: Rattus norvegicus; assay: Biodistribution of radiolabeled compound in rat blood after 24 hr activity expressed as %ID/Organ; assay type: ADME, organism-based; conditions: in vivo; summary of the method: as §1
[8] = organism: Rattus norvegicus; assay: Biodistribution of radiolabeled compound in rat fat after 24 hr activity expressed as %ID/Organ; assay type: ADME, organism-based, Adipose tissue; conditions: in vivo; summary of the method: as §1
[9] = organism: Rattus norvegicus; assay: Biodistribution of radiolabeled compound in rat lung after 2 hr activity expressed as %ID/Organ; assay type: ADME, organism-based; conditions: in vivo; summary of the method: as §1
[10] = organism: Rattus norvegicus; assay: Biodistribution of radiolabeled compound in rat blood after 5 min activity expressed as %ID/Organ; assay type: ADME, organism-based; conditions: in vivo; summary of the method: as §1
[11] = organism: Rattus norvegicus; assay: Biodistribution of radiolabeled compound in rat lung after 5 min activity expressed as %ID/Organ; assay type: ADME, organism-based; conditions: in vivo; summary of the method: as §1
[12] = organism: Rattus norvegicus; assay: Biodistribution of radiolabeled compound in rat muscle after 2 hr activity expressed as %ID/Organ; assay type: ADME, organism-based, Muscle tissue; conditions: in vivo; summary of the method: as §1
[13] = organism: Rattus norvegicus; assay: Biodistribution of radiolabeled compound in rat lung after 30 min activity expressed as %ID/Organ; assay type: ADME, organism-based; conditions: in vivo, 0.5 h; summary of the method: as §1
[14] = organism: Rattus norvegicus; assay: Biodistribution of radiolabeled compound in rat kidney after 30 min activity expressed as %ID/Organ; assay type: ADME, organism-based; conditions: in vivo, 0.5 h; summary of the method: as §1
[15] = organism: Rattus norvegicus; assay: Biodistribution of radiolabeled compound in rat heart after 30 min activity expressed as %ID/Organ; assay type: ADME, organism-based; conditions: in vivo, 0.5 h; summary of the method: as §1
[16] = organism: Rattus norvegicus; assay: Biodistribution of radiolabeled compound in rat kidney after 5 min activity expressed as %ID/Organ; assay type: ADME, organism-based; conditions: in vivo; summary of the method: as §1
[17] = organism: Rattus norvegicus; assay: Biodistribution of radiolabeled compound in rat bone after 30 min activity expressed as %ID/Organ; assay type: ADME, organism-based, Bone element; conditions: in vivo, 0.5 h; summary of the method: as §1
[18] = organism: Rattus norvegicus; assay: Biodistribution of radiolabeled compound in rat liver after 5 min activity expressed as %ID/Organ; assay type: ADME, organism-based; conditions: in vivo; summary of the method: as §1
[19] = organism: Rattus norvegicus; assay: Biodistribution of radiolabeled compound in rat brain after 30 min activity expressed as %ID/Organ; assay type: ADME, organism-based; conditions: in vivo, 0.5 h; summary of the method: as §1
[20] = organism: Rattus norvegicus; assay: Biodistribution of radiolabeled compound in rat liver after 2 hr activity expressed as %ID/Organ; assay type: ADME, organism-based; conditions: in vivo; summary of the method: as §1
[21] = organism: Rattus norvegicus; assay: Biodistribution of radiolabeled compound in rat heart after 5 min activity expressed as %ID/Organ; assay type: ADME, organism-based; conditions: in vivo; summary of the method: as §1
[22] = organism: Rattus norvegicus; assay: Biodistribution of radiolabeled compound in rat bone after 5 min activity expressed as %ID/Organ; assay type: ADME, organism-based, Bone element; conditions: in vivo; summary of the method: as §1
[23] = organism: Rattus norvegicus; assay: Biodistribution of radiolabeled compound in rat fat after 2 hr activity expressed as %ID/Organ; assay type: ADME, organism-based, Adipose tissue; conditions: in vivo; summary of the method: as §1
[24] = organism: Rattus norvegicus; assay: Biodistribution of radiolabeled compound in rat fat after 30 min activity expressed as %ID/Organ; assay type: ADME, organism-based, Adipose tissue; conditions: in vivo, 0.5 h; summary of the method: as §1
[25] = organism: Rattus norvegicus; assay: Biodistribution of radiolabeled compound in rat lung after 24 hr activity expressed as %ID/Organ; assay type: ADME, organism-based; conditions: in vivo; summary of the method: as §1
[26] = organism: Rattus norvegicus; assay: Biodistribution of radiolabeled compound in rat kidney after 2 hr activity expressed as %ID/Organ; assay type: ADME, organism-based; conditions: in vivo; summary of the method: as §1
[27] = organism: Rattus norvegicus; assay: Biodistribution of radiolabeled compound in rat heart after 2 hr activity expressed as %ID/Organ; assay type: ADME, organism-based; conditions: in vivo; summary of the method: as §1
[28] = organism: Rattus norvegicus; assay: Biodistribution of radiolabeled compound in rat muscle after 5 min activity expressed as %ID/Organ; assay type: ADME, organism-based, Muscle tissue; conditions: in vivo; summary of the method: as §1
[29] = organism: Rattus norvegicus; assay: Biodistribution of radiolabeled compound in rat brain after 2 hr activity expressed as %ID/Organ; assay type: ADME, organism-based; conditions: in vivo; summary of the method: as §1
[30] = organism: Rattus norvegicus; assay: Biodistribution of radiolabeled compound in rat bone after 2 hr activity expressed as %ID/Organ; assay type: ADME, organism-based, Bone element; conditions: in vivo; summary of the method: as §1
[31] = organism: Rattus norvegicus; assay: Biodistribution of radiolabeled compound in rat blood after 2 hr activity expressed as %ID/Organ; assay type: ADME, organism-based; conditions: in vivo; summary of the method: as §1
[32] = organism: Rattus norvegicus; assay: Biodistribution of radiolabeled compound in rat liver after 24 hr activity expressed as %ID/Organ; assay type: ADME, organism-based; conditions: in vivo; summary of the method: as §1
[33] = organism: Rattus norvegicus; assay: Biodistribution of radiolabeled compound in rat blood after 30 min activity expressed as %ID/Organ; assay type: ADME, organism-based; conditions: in vivo, 0.5 h; summary of the method: as §1
[34] = organism: Rattus norvegicus; assay: Biodistribution of radiolabeled compound in rat bone after 24 hr activity expressed as %ID/Organ; assay type: ADME, organism-based, Bone element; conditions: in vivo; summary of the method: as §1
[35] = organism: Rattus norvegicus; assay: Biodistribution of radiolabeled compound in rat brain after 5 min activity expressed as %ID/Organ; assay type: ADME, organism-based; conditions: in vivo; summary of the method: as §1
[36] = organism: Rattus norvegicus; assay: Biodistribution of radiolabeled compound in rat kidney after 24 hr activity expressed as %ID/Organ; assay type: ADME, organism-based; conditions: in vivo; summary of the method: as §1
[37] = organism: Rattus norvegicus; assay: Biodistribution of radiolabeled compound in rat kidney after 24 hr postinjection activity expressed as %ID/Organ; assay type: ADME, organism-based; conditions: in vivo
[38] = organism: Rattus norvegicus; assay: Biodistribution of radiolabeled compound in rat blood after 24 hr postinjection activity expressed as %ID/Organ; assay type: ADME, organism-based; conditions: in vivo
[39] = organism: Rattus norvegicus; assay: Biodistribution of radiolabeled compound in rat liver after 24 hr postinjection activity expressed as %ID/Organ; assay type: ADME, organism-based; conditions: in vivo

Biodistribution [1]: 1.47%
Biodistribution [2]: 6.42%
Biodistribution [3]: 0.28%
Biodistribution [4]: 3.99%
Biodistribution [5]: 0.0065%
Biodistribution [6]: 0.002%
Biodistribution [7]: 0.14%
Biodistribution [8]: 0.12%
Biodistribution [9]: 0.044%
Biodistribution [10]: 13.45%
Biodistribution [11]: 0.72%
Biodistribution [12]: 1.39%
Biodistribution [13]: 0.21%
Biodistribution [14]: 1.14%
Biodistribution [15]: 0.067%
Biodistribution [16]: 2.64%
Biodistribution [17]: 1.69%
Biodistribution [18]: 2.47%
Biodistribution [19]: 0.036%
Biodistribution [20]: 0.93%
Biodistribution [21]: 0.22%
Biodistribution [22]: 4.52%
Biodistribution [23]: 0.22%
Biodistribution [24]: 2.14%
Biodistribution [25]: 0.019%
Biodistribution [26]: 0.44%
Biodistribution [27]: 0.0095%
Biodistribution [28]: 18.27%
Biodistribution [29]: 0.008%
Biodistribution [30]: 0.56%
Biodistribution [31]: 0.32%
Biodistribution [32]: 0.39%
Biodistribution [33]: 3.79%
Biodistribution [34]: 0.24%
Biodistribution [35]: 0.097%
Biodistribution [36]: 0.064%
Substance: Cu-CB-DO2A

Biodistribution [37]: 0.064%
Biodistribution [38]: 0.032%
Biodistribution [39]: 0.14%
Substance: Cu-CB-TE2A

Biodistribution [37]: 0.54%
Biodistribution [38]: 0.58%
Biodistribution [39]: 1.05%
Substance: Cu-DOTA

Biodistribution [37]: 0.21%
Biodistribution [38]: 0.21%
Biodistribution [39]: 0.49%
Substance: Cu-TETA
